ChEMBL document CHEMBL1121663, “(Acylaryloxy)acetic acid diuretics. 3. 2,3-Dihydro-5-acyl-2-benzofurancarboxylic acids, a new class of uricosuric diuretics” (1981)
Where “and” joins values, the source holds several entries; their conditions need not be identical. Equal values may be shown once.

test system: Pan troglodytes; experiment: Compound was tested for natriuretic activity in chimpanzee measured as microequivalent of Na+/minute at 1 mg/kg; mequiv of Na; format: functional
Outline: (§1)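 Inulin iv gave GFR; urate and inulin clearances and Na+, K+, Cl- excretion were measured by AutoAnalyzer. Controls were three 20-min periods; compound was given orally in aqueous solution via nasal catheter. Response was the mean of eight 15-20 min periods, reported as treatment minus control from single experiments.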

Row | Compound | Oral activity
1 | O=C(c1cccs1)c1cc2c(c(Cl)c1Cl)O[C@@H](C(=O)O)C2 | 711 and 637

test system: Pan troglodytes; experiment: Compound was tested for natriuretic activity in chimpanzee measured as microequivalent of Na+/minute at 1.0 mg/kg dose; mequiv of Na; format: functional; outline: as §1

Row | Compound | Oral activity
2 | O=C(c1cccs1)c1cc2c(c(Cl)c1Cl)O[C@@H](C(=O)O)C2 | 540

test system: Pan troglodytes; experiment: Compound was tested for natriuretic activity in chimpanzee measured as microequivalent of Na+/minute at 0 mg/kg; mequiv of Na; format: functional; outline: as §1

Row | Compound | Oral activity
3 | O=C(c1cccs1)c1cc2c(c(Cl)c1Cl)O[C@@H](C(=O)O)C2 | 26

test system: Pan troglodytes; experiment: Compound was tested for natriuretic activity in chimpanzee at 5 mg/kg dose activity is measured as microequivalent of Na+/minute; muequiv of Na+/min; format: functional; outline: as §1

Row | Compound | Oral activity
4 | NS(=O)(=O)c1cc(C(=O)O)c(NCc2ccco2)cc1Cl [FUROSEMIDE] | 1035
5 | O=C(c1cccs1)c1cc2c(c(Cl)c1Cl)O[C@H](C(=O)O)C2 | 1451
6 | O=C(O)c1cc2cc(C(=O)c3cccs3)c(Cl)c(Cl)c2o1 | 396

test system: Pan troglodytes; experiment: Compound was tested for natriuretic activity in chimpanzee measured as microequivalent of Na+/minute at 0.0312 mg/kg; mequiv of Na; format: functional; outline: as §1

Row | Compound | Oral activity
7 | O=C(c1cccs1)c1cc2c(c(Cl)c1Cl)O[C@@H](C(=O)O)C2 | 256

test system: Pan troglodytes; experiment: Compound was tested for natriuretic activity in chimpanzee measured as microequivalent of Na+/minute at 10 mg/kg; mequiv of Na; format: functional; outline: as §1

Row | Compound | Oral activity
8 | O=C(c1cccs1)c1cc2c(c(Cl)c1Cl)O[C@@H](C(=O)O)C2 | 622 and 482

test system: Canis familiaris; experiment: Compound was tested for diuretic activity in dogs at 5 mg/kg dose after oral administration measured as microequivalent of Cl-/minute; format: functional, Canis lupus familiaris, Urine
Outline: (§2)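 Oral dog test: water loading (250 mL po, then 500 mL 1 h later). One hour later bladders were emptied by catheter and compound or placebo given in gelatin capsules. Dogs were kept in metabolism cages. Voided urine plus catheterized bladder urine was pooled at 5 h, and Na+, K+ and Cl- were measured by standard methods. Geometric means are reported.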

Row | Compound | Oral activity
9 | O=C(c1cccs1)c1cc2c(c(Cl)c1Cl)O[C@H](C(=O)O)C2 | 53.7
10 | O=C(O)c1cc2cc(C(=O)c3cccs3)c(Cl)c(Cl)c2o1 | 9.8

test system: Canis familiaris; experiment: Compound was tested for diuretic activity in dogs at 5 mg/kg dose after oral administration measured as microequivalent of K+/minute; format: functional, Canis lupus familiaris, Urine; outline: as §2

Row | Compound | Oral activity
11 | O=C(c1cccs1)c1cc2c(c(Cl)c1Cl)O[C@H](C(=O)O)C2 | 8.3
12 | O=C(O)c1cc2cc(C(=O)c3cccs3)c(Cl)c(Cl)c2o1 | 1.6

test system: Canis familiaris; experiment: Compound was tested for diuretic activity in dogs at 5 mg/kg dose after oral administration measured as microequivalent of Na+/minute; format: functional, Canis lupus familiaris, Urine; outline: as §2

Row | Compound | Oral activity
13 | O=C(c1cccs1)c1cc2c(c(Cl)c1Cl)O[C@H](C(=O)O)C2 | 46
14 | O=C(O)c1cc2cc(C(=O)c3cccs3)c(Cl)c(Cl)c2o1 | 6.9

test system: Canis familiaris; experiment: Compound was tested for diuretic activity in dogs at 5 mg/kg dose after intravenous administration measured as microequivalent of Cl-/minute; 9/510 (Control/Drug treated); format: functional, Canis lupus familiaris, Urine
Outline: (§3)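 Intravenous dog clearance study. A priming iv injection of 1.5 mL/kg isoosmotic pH 7.4 phosphate buffer (20 mg PO4/kg) was given first. This was followed by infusion of 3 mL/min pH 7.4 buffer containing 4% mannitol (6.9 mg PO4/min) throughout the experiment. Urinary Na+, K+ and Cl- were measured by standard methods. Each value is the mean of the two highest consecutive 15-min collections.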

Row | Compound | Cl- excretion [µequiv/min]
15 | O=C(O)c1cc2cc(C(=O)c3cccs3)c(Cl)c(Cl)c2o1 | 510

test system: Canis familiaris; experiment: Compound was tested for diuretic activity in dogs at 5 mg/kg dose after intravenous administration measured as microequivalent of Cl-/minute; 7/1385 (Control/Drug treated); format: functional, Canis lupus familiaris, Urine; outline: as §3

Row | Compound | Cl- excretion [µequiv/min]
16 | O=C(c1cccs1)c1cc2c(c(Cl)c1Cl)O[C@H](C(=O)O)C2 | 1380

test system: Canis familiaris; experiment: Compound was tested for diuretic activity in dogs at 5 mg/kg dose after intravenous administration measured as microequivalent of K+/minute; 5/19 (Control/Drug treated); format: functional, Canis lupus familiaris, Urine; outline: as §3

Row | Compound | K+ excretion [µequiv/min]
17 | O=C(O)c1cc2cc(C(=O)c3cccs3)c(Cl)c(Cl)c2o1 | 19

test system: Rattus norvegicus; experiment: Natriuretic activity in rats at 27 mg/kg of dosage; mequiv of Na; format: functional
Outline: (§4)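 Rats housed three per metabolism cage received placebo vehicle or compound as a suspension in a final volume of 5.0 mL orally, with placebo groups run concurrently. Urine was collected over 0–5 h and analysed for Na+, K+ and Cl− by standard methods. Values are mequiv per cage, given as geometric means of three cages per dose level.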

Row | Compound | Oral activity
18 | NS(=O)(=O)c1cc(C(=O)O)c(NCc2ccco2)cc1Cl [FUROSEMIDE] | 125
19 | O=C(c1cccs1)c1cc2c(c(Cl)c1Cl)O[C@H](C(=O)O)C2 | 283
20 | O=C(O)c1cc2cc(C(=O)c3cccs3)c(Cl)c(Cl)c2o1 | 88

test system: Rattus norvegicus; experiment: Natriuretic activity in rats at 3 mg/kg of dosage; mequiv of Na; format: functional; outline: as §4

Row | Compound | Oral activity
21 | NS(=O)(=O)c1cc(C(=O)O)c(NCc2ccco2)cc1Cl [FUROSEMIDE] | 6
22 | O=C(c1cccs1)c1cc2c(c(Cl)c1Cl)O[C@H](C(=O)O)C2 | 177
23 | O=C(O)c1cc2cc(C(=O)c3cccs3)c(Cl)c(Cl)c2o1 | 32

test system: Rattus norvegicus; experiment: Natriuretic activity in rats at 81 mg/kg of dosage; mequiv of Na; format: functional; outline: as §4

Row | Compound | Oral activity
24 | NS(=O)(=O)c1cc(C(=O)O)c(NCc2ccco2)cc1Cl [FUROSEMIDE] | 234
25 | O=C(c1cccs1)c1cc2c(c(Cl)c1Cl)O[C@H](C(=O)O)C2 | 339
26 | O=C(O)c1cc2cc(C(=O)c3cccs3)c(Cl)c(Cl)c2o1 | 131

test system: Rattus norvegicus; experiment: Natriuretic activity in rats at 9 mg/kg of dosage; mequiv of Na; format: functional; outline: as §4

Row | Compound | Oral activity
27 | NS(=O)(=O)c1cc(C(=O)O)c(NCc2ccco2)cc1Cl [FUROSEMIDE] | 7
28 | O=C(c1cccs1)c1cc2c(c(Cl)c1Cl)O[C@H](C(=O)O)C2 | 251
29 | O=C(O)c1cc2cc(C(=O)c3cccs3)c(Cl)c(Cl)c2o1 | 62

test system: Canis familiaris; experiment: Compound was tested for diuretic activity in dogs at 5 mg/kg dose after intravenous administration, activity is expressed as urine volume

Row | Compound | Urine volume [mL]
30 | NS(=O)(=O)c1cc(C(=O)O)c(NCc2ccco2)cc1Cl [FUROSEMIDE] | 700

test system: not listed separately; experiment: Compound was tested for natriuretic activity in chimpanzee at 5 mg/kg dose activity is measured as ratio of clearance of urate / […]; Curate/Cinulin; format: functional; outline: as §1

Row | Compound | Ratio
31 | NS(=O)(=O)c1cc(C(=O)O)c(NCc2ccco2)cc1Cl [FUROSEMIDE] | -0.02
32 | O=C(c1cccs1)c1cc2c(c(Cl)c1Cl)O[C@H](C(=O)O)C2 | 0.132
33 | O=C(O)c1cc2cc(C(=O)c3cccs3)c(Cl)c(Cl)c2o1 | 0.061

test system: not listed separately; experiment: Activity is measured as ratio of clearance of urate / […] at 0 mg/kg; Curate/Cinulin; format: functional
Outline: (§5)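 Inulin iv gave GFR, and urate clearance was measured by AutoAnalyzer. Controls came from three 20-min periods. Aqueous compound was given orally by nasal catheter, and the response was averaged over eight 15-20 min periods. Values are treatment minus control from single experiments.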

Row | Compound | Ratio
34 | O=C(c1cccs1)c1cc2c(c(Cl)c1Cl)O[C@@H](C(=O)O)C2 | 0.013

test system: not listed separately; experiment: Activity is measured as ratio of clearance of urate / […] at 0.0312 mg/kg; Curate/Cinulin; format: functional; outline: as §5

Row | Compound | Ratio
35 | O=C(c1cccs1)c1cc2c(c(Cl)c1Cl)O[C@@H](C(=O)O)C2 | 0.01

test system: not listed separately; experiment: Activity is measured as ratio of clearance of urate / […] at 1.0 mg/kg dose; Curate/Cinulin; format: functional; outline: as §5

Row | Compound | Ratio
36 | O=C(c1cccs1)c1cc2c(c(Cl)c1Cl)O[C@@H](C(=O)O)C2 | -0.019

test system: not listed separately; experiment: Activity is measured as ratio of clearance of urate / […] at 10 mg/kg; Curate/Cinulin; format: functional; outline: as §5

Row | Compound | Ratio
37 | O=C(c1cccs1)c1cc2c(c(Cl)c1Cl)O[C@@H](C(=O)O)C2 | 0.376 and 0.358

species on record: Pan troglodytes; experiment: Compound was tested for natriuretic activity in chimpanzee measured as microequivalent of Na+/minute at […]; mequiv of Na; format: functional; outline: as §1

Row | Compound | Oral activity
38 | O=C(c1cccs1)c1cc2c(c(Cl)c1Cl)O[C@@H](C(=O)O)C2 | 492

test system: Canis familiaris; experiment: Diuretic activity in dogs following 5 mg/kg oral administration.

Row | Compound | Urine volume [mL]
39 | O=C(c1cccs1)c1cc2c(c(Cl)c1Cl)O[C@H](C(=O)O)C2 | 501
40 | O=C(O)c1cc2cc(C(=O)c3cccs3)c(Cl)c(Cl)c2o1 | 270
